bCat nuc transl: modulators of beta-catenin nuclear translocation | HeLa beta-catenin nuclear translocation, immunofluorescence imaging | nuclear translocation activity, % at 5 µM | 0.3% of 190,000 active;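 active means nuclear translocation activity above 50% at 5 µM, with a well cell count of 50 or more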;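 further: per-cell ratio of nuclear to cytoplasmic median beta-catenin stain intensity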
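System: Human HeLa cells, endogenous beta-catenin | Compound dosing: 5 µM primary, 0.02–20 µM confirmation | Timing: 24 h compound exposure at 37°C, 5% CO2 | Measured by: Fluorescence imaging of beta-catenin antibody stain plus DAPI | Read-out basis: % activation of per-cell nuclear versus cytoplasmic median beta-catenin signal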
WT yeast gro inh: growth inhibition of WT yeast, mitochondrial fusion screen. mitochondrial fusion phenotypic screen, WT strain. inhibition, % at 10 µM. 2.1% of 190,000 active. AID 1362; in the data active means inhibition above about 58%; tested in S. cerevisiae
Pf gametocyte: P. falciparum stage V gametocyte viability inhibition | P. falciparum stage V gametocytes, ATP luminescence, 24 h | inhibition, % at 10.9 µM | 0.065% of 150,000 active | AID 743093;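 active means inhibition above the mean plus 3 SD of compounds within the control limits, set per campaign, cut at about 38% in these data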
Cl transport mod: modulates chloride dependent transport by human KCC2; 2.2% of 190,000 active; KCC2 cells, thallium flux FluoZin-2 fluorescence; AID 1456; Q9H2X9; B-score of Tl+ flux slope (higher = more flux/activation; lower = inhibition) at 10 µM;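 active means thallium flux slope and its plate-corrected score both differing from the plate sample mean at a set confidence after two filtering rounds, in either direction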;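 further: slope of fluorescence scaled to starting intensity during 10 to 20 s after thallium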
MT stabilizer: microtubule stabilization, imaging screen; HeLa tubulin immunostaining HCS, 24 h; share of cells brighter than vehicle mean+2SD; % tubulin-high responders, % at 10 µM; 0.83% of 200,000 active;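 active means plate Z-score above 3 for both tubulin-high and condensed-nucleus cell shares, with cell loss under 80%, at 10 µM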;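 further: anti alpha tubulin signal scored within the nucleus-defined area of each cell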
Numbers stand for hits; 0 = inactive; - = not tested or not shown. A selection: hits, their analogues and other compounds. The true share with any hit is near 4%.

SMILES | bCat nuc transl | WT yeast gro inh | Pf gametocyte | Cl transport mod | MT stabilizer
O=C(NC(Cc1c[nH]c2ccccc12)C(=O)Nc1ccc(F)c([N+](=O)[O-])c1)c1cccs1 (stereo unspecified) | 0 | 0 | 0 | 0 | 0
C=CCNC(=O)c1ccccc1NC(=O)C1COc2ccccc2O1 (stereo unspecified) | 0 | 0 | 0 | 0 | 0
O=C(NC(NNc1ccc([N+](=O)[O-])cc1)(C(F)(F)F)C(F)(F)F)c1ccc(Cl)cc1 | - | 78 | 0 | 0 | 0
CCN(CC)c1ccc(NC(=O)c2ccc(=O)[nH]c2)cc1S(=O)(=O)Nc1ccccc1OC | 0 | 0 | - | 0 | 28
CC1(C)Cc2c(sc3c2c(=N)n(Cc2ccco2)c(=O)n3Cc2ccccc2)CO1 | 0 | 0 | 0 | 0 | 0
Cc1ccc(-n2cc(CN3CCC(CO)(Cc4cccc(C(F)(F)F)c4)CC3)cn2)cc1 | 0 | 93 | - | 0 | 0
CC(/C=N/NC(=O)c1ccco1)=C\c1ccccc1 | 0 | 0 | 0 | 0 | 0
Clc1ccc(CSc2nnc(-c3ccncc3)o2)c(Cl)c1 | 0 | 76.5 | 0 | 0 | 0
CCOc1ccccc1N1CCN(C(=S)NCc2ccc(Cl)cc2)CC1 | 0 | 78 | 0 | 0 | 0
COc1ccc(N(CCC#N)C(=O)/C(C#N)=C/c2cccs2)cc1 | 0 | 0 | - | 0 | 0
O=C(Nc1cccc2cccnc12)c1ccccc1Br | - | - | 0 | - | -
CCOc1ccccc1NC(=O)c1cc(C(=O)c2cc(Br)ccc2O)coc1=N | - | 0 | - | 0 | 12
O=C(N/N=C/C=C/c1ccccc1)NC1CCCCC1 | 0 | 0 | 0 | 0 | 0
CCC(=O)Nc1cc(C(C)(C)C)ccc1C(C)=O | 0 | 0 | 0 | 0 | 0
CCn1c(=S)[nH]c2ccccc21 | 0 | 0 | - | 0 | 0
COc1ccccc1NC(=O)Nc1ccc(CC#N)cc1 | 0 | - | 0 | 0 | -
Cc1cc(N)ccc1NC(=O)CN1CCOCC1 | - | - | 0 | - | -
CC(C)c1nc(SCC(=O)Nc2cccc(C(F)(F)F)c2)c2c(=O)n(C)c(=O)n(C)c2n1 | 0 | 0 | - | 0 | 0
Cc1ccc(NC(=O)CN(c2ccccc2)S(=O)(=O)N(C)C)cc1 | 0 | 0 | 0 | 0 | 0
CCn1c(=N)n(CC(=O)C23CC4CC(CC(C4)C2)C3)c2ccccc21 | - | 90 | - | 0 | 0
CCN(CC)CCCn1c(=S)[nH]c2cc(Cl)ccc2c1=O | - | 0 | - | - | 0
O=C1NC(Nc2nccs2)(C(F)(F)F)C(=O)N1CCc1ccccc1 (stereo unspecified) | 0 | 0 | - | -2.58 | 0
COc1ccc2c(c1)C=C([C@@H]1C[C@H]3CN(c4ccccc4)C(=O)[C@]34CCCN14)CO2 | 0 | 0 | - | - | 0
CC(C)Nc1nc(NC(C)C)nc(SCCOC(=O)Nc2ccc(Cl)cc2Cl)n1 | 0 | 66 | 0 | 0 | 0
N=C(N)SCc1cn(-c2ccccc2)nc1-c1ccc(Br)cc1 | 0 | 85 | 0 | 0 | 0
SMILES | bCat nuc transl | WT yeast gro inh | Pf gametocyte | Cl transport mod | MT stabilizer
COc1ccc2nc(N=Nc3ccc(O)c4ccccc34)sc2c1 | 0 | 0 | 0 | 18 | 0
Cc1ccc(NC(=O)C(=O)NNC(=O)c2cccs2)cc1 | 0 | 0 | 0 | 43 | 0
CNC(=O)c1c(NC(=O)c2cc(-c3cc(C)c(C)cc3O)n[nH]2)sc2c1CCCC2 | 0 | - | - | 0 | -
COc1cc(C(=O)Nc2ccc(S(=O)(=O)N(C)c3ccccc3)cc2)cc(OC)c1OC | 0 | 0 | 0 | 0 | 0
CCCNC(=O)CS(=O)(=O)c1ccccc1 | - | - | 0 | - | -
O=C(N/N=C/c1ccsc1)c1ccc2ccccc2n1 | 0 | 0 | 0 | 0 | 0
CC(=O)C(=Nc1ccccc1Cl)NNc1ccc(Cl)cc1 | 0 | 60 | 0 | 0 | 0
Cc1ccc2cccc(S(=O)(=O)N3CCCc4ccccc43)c2n1 | 0 | 0 | 0 | 0 | 0
C/C(=N\NC(=O)c1ccccc1[N+](=O)[O-])c1ccc(Br)s1 | 0 | 0 | 0 | 0 | 0
COc1ccc(NC(=S)NC(NC(=O)c2ccccc2Cl)C(Cl)(Cl)Cl)c([N+](=O)[O-])c1 (stereo unspecified) | - | 0 | 0 | 0 | 0
CC(=O)Nc1ccccc1N(C)S(=O)(=O)c1ccc(C)cc1 | 0 | 0 | 0 | 0 | 47
COC(=O)c1cn(N(C)c2ncc(C(F)(F)F)cc2Cl)c(=O)c2ccccc12 | - | 72 | - | - | 0
Cc1ccc(NC(=S)NCCSc2ccc(Cl)cc2)c(C)c1 | 0 | 73.3 | 0 | 0 | 0
CCN1/C(=C\C(=S)Nc2ccccc2)Sc2ccccc21 | 0 | 69.2 | 0 | 0 | 0
COc1ccc(C(=O)NNC(=O)Nc2ccc(Cl)cc2)cc1 | 0 | 0 | 0 | 0 | 0
COc1cc(C2C(C#N)=C(N)Oc3cc(O)ccc32)cc2c1OCO2 (stereo unspecified) | 0 | 0 | 0 | 0 | 16
COc1ccc(O)c(C(=O)c2cnn(-c3ccccn3)c2)c1 | 0 | 0 | 0 | 0 | 0
COc1ccc(Cn2c(-c3ccc(OC)cc3)nc3ccccc32)cc1 | 0 | 0 | 0 | 0 | 0
CC1CCCCC1NC(=O)/C(C#N)=C/c1ccccc1F (stereo unspecified) | 0 | 72.6 | 0 | 0 | 0
CCCCc1c(C)nn(-c2nnc3c4ccccc4n(CC)c3n2)c1C | 0 | 68 | - | 0 | 0
Cc1cc(C)cc(N(CCC(=O)O)S(=O)(=O)c2ccc(Cl)cc2)c1 | 0 | 0 | 0 | 0 | 0
COc1cccc(C(=O)NNC(=O)c2ccccc2-n2cccc2)c1 | 0 | 0 | 0 | 0 | 0
Cc1cc(C)nc(N2CCCC(C(=O)NCc3cccs3)C2)n1 (stereo unspecified) | 0 | 70.0 | - | - | 0
CC1CCCN(c2ccc([N+](=O)[O-])cc2C(=O)c2ccccc2)C1 (stereo unspecified) | 59.9 | 0 | 0 | 0 | 0
CCCCCC/C(C)=C1/SC(=S)NC1=O | 0 | 86 | - | 53 | 0
SMILES | bCat nuc transl | WT yeast gro inh | Pf gametocyte | Cl transport mod | MT stabilizer
COc1ccc(NC(=O)Nc2ccc(O)c3ccccc23)cc1 | - | - | 0 | - | -
COc1ccc(/C=C/C(=O)O)cc1S(=O)(=O)Nc1ccc2c(c1)OCO2 | 0 | - | 0 | 0 | -
COc1ccc(C/C(C)=N/NC(=S)Nc2ccc(C)c(C)c2)cc1 | 0 | 0 | 0 | 0 | 0
COC(=O)c1ncccc1SC | 0 | 0 | - | 0 | 0
Nc1nc(-c2ccccc2)c(N=Nc2cccc3ccccc23)s1 | 0 | 89 | 0 | 0 | 0
O=C(COc1ccc(Cl)cc1Cl)Nc1ccccn1 | - | 66 | - | 0 | 0
O=C(NCc1ccc2c(c1)OCO2)c1cc([N+](=O)[O-])ccc1N1CCCCC1 | 107 | 0 | 0 | 0 | 16
CCOc1ccc(C(=O)N/N=C(\c2ccccc2)c2ccccn2)cc1 | 0 | 69 | 0 | 0 | 0
Cc1nc(NC(=O)C2CC2)sc1C(=O)Nc1ccccc1Cl | - | - | 0 | - | -
O=S(=O)(Nc1nc2ccccc2s1)c1cnc(Cl)c(Br)c1 | 0 | - | 0 | 0 | -
CN1CCN(c2ccc(-c3ccc4ccccc4n3)cc2)CC1 | 0 | 73 | - | 0 | 0
O=C1NC(c2cccs2)Nc2ccccc21 (stereo unspecified) | 0 | 0 | 0 | - | 0
Cc1ccc(C(=O)COC(=O)CCCC(=O)Nc2cc(C(F)(F)F)ccc2Cl)cc1C | 0 | 0 | 0 | 0 | 0

Screening data (PubChem BioAssay)
